Measured values gathered from unrelated publications.
Lines come from different studies, so protocols differ.
Cell line: A549
Effect on: cell growth or viability
Method: CCK-8

| SMILES | conditions | measurement | value |
| --- | --- | --- | --- |
| O=C(NCc1cn(Cc2ccc(Cl)cc2)nn1)Nc1ccccc1Br | 20 µM, 72 h | viability | 86.4% |
| COc1ccc2/c(=N/c3ccccc3NC(=O)[C@H](C)N)cc(-c3ccc4c(c3)OCCO4)oc2c1 | 1 µM | inhibition | -2.21% |
| O=C(Nc1ccc(Cl)cc1)Nc1ccc(-c2cn(Cc3ccc(Cl)cc3)nn2)cc1 | 50 µM, 72 h | viability | 79.6% |
| CCCCn1cnc2ccc(-c3ccc(NC(=O)Nc4ccc(OC)cc4)nc3)cc2c1=O | 72 h | IC50 | > 10 µM |
| NCCC(=O)Nc1ccccc1/N=c1\cc(-c2ccc3nc(N)oc3c2)oc2ccc(F)cc12 | 1 µM | inhibition | 42.4% |
| COc1ccc(NC(=O)Nc2ccc(-c3cn(Cc4ccc(C)cc4)nn3)cc2)cc1 | 50 µM, 72 h | viability | 76.2% |
| Cc1ccc(C(=O)Nc2ccc(-c3ccc4ncn(Cc5ccccc5)c(=O)c4c3)cn2)cc1 | 72 h | IC50 | > 10 µM |
| COc1ccc2/c(=N/c3ccccc3NC(=O)[C@@H](N)C(C)(C)C)cc(-c3ccc4c(c3)OCO4)oc2c1 | 1 µM | inhibition | -3.68% |
| CCCC(=O)Nc1ccc(-c2ccc3ncn(Cc4ccccc4)c(=O)c3c2)cn1 | 72 h | IC50 | > 10 µM |
| COc1ccc(NC(=O)NCc2cn(Cc3ccc(Br)cc3)nn2)cc1 | 50 µM, 72 h | viability | 96.4% |
| CCCCC(=O)Nc1ccc(-c2ccc3ncn(CCCF)c(=O)c3c2)cn1 | 72 h | IC50 | 1.79 µM |
| COc1ccc(NC(=O)Nc2cccc(-c3cn(Cc4ccc(C)cc4)nn3)c2)cc1 | 50 µM, 72 h | viability | 190% |
